Assay results reported in ChEMBL document CHEMBL4414600, “Discovery of a Furanopyrimidine-Based Epidermal Growth Factor Receptor Inhibitor (DBPR112) as a Clinical Candidate for the Treatment of Non-Small Cell Lung Cancer” (J Med Chem, 2019).
Calls of active or inactive are those of the source. The rule behind the calls is not given here.

Columns and labels:
[1] = target: Epidermal growth factor receptor (Homo sapiens, UniProt P00533)
[2] = target: Epidermal growth factor receptor (Homo sapiens, UniProt P00533, L858R/T790M)
[3] = test system: HCC827; test: Cytotoxicity in human HCC827 cells assessed as reduction in cell viability incubated for 96 hrs by MTS method; format: functional
[4] = test system: NCI-H1975; test: Cytotoxicity in human NCI-H1975 cells assessed as reduction in cell viability incubated for 96 hrs by MTS method; format: functional
[5] = target: Epidermal growth factor receptor (Homo sapiens, UniProt P00533, A763-Y764INSFHEA); test: Inhibition of GST-tagged human EGFR A763_Y764insFHEA mutant using poly(Glu, Tyr) 4:1 substrate incubated for 120 mins by kinase-Glo plus luminescent kinase assay
[6] = Inhibition of GST-tagged human EGFR D770GY mutant using poly(Glu, Tyr) 4:1 substrate incubated for 120 mins by kinase-Glo plus luminescent kinase assay
[7] = target: Epidermal growth factor receptor (Homo sapiens, UniProt P00533, D770-N771INSNPG); test: Inhibition of GST-tagged human EGFR D770_N771insNPG mutant using poly(Glu, Tyr) 4:1 substrate incubated for 120 mins by kinase-Glo plus luminescent kinase assay
[8] = Inhibition of GST-tagged human HER2 V777_G778insCG mutant mutant using poly(Glu, Tyr) 4:1 substrate incubated for 120 mins by kinase-Glo plus luminescent kinase assay
[9] = test system: A-431; test: Cytotoxicity in human A431 cells assessed as reduction in cell viability incubated for 96 hrs by MTS method; format: functional
[10] = Half life in rat at 5 mg/kg, iv; format: ADME, organism-based; conditions: in vivo
[11] = Clearance in rat at 5 mg/kg, iv; format: ADME, organism-based; conditions: in vivo
[12] = Volume of distribution at steady state in rat at 5 mg/kg, iv; format: ADME, organism-based; conditions: in vivo, read-out: Vdss
[13] = AUC (0 to infinity) in rat at 5 mg/kg, iv; format: ADME, organism-based; set-up: dose 5 mg/kg, time infinity, route intravenous; conditions: in vivo
[14] = Cmax in rat at 20 mg/kg, po; format: ADME, organism-based; set-up: dose 20 mg/kg, route oral; conditions: in vivo
How it was run: (§1)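 Rat pharmacokinetics: single IV injection at 5 mg/kg or oral dosing at 20 mg/kg (23.6 mg/kg oral for one compound). Plasma parameters t1/2, CL, Vss, AUC(0-inf), Cmax, Tmax and oral bioavailability F were derived from the concentration–time profiles.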

[15] = Tmax in rat at 20 mg/kg, po; format: ADME, organism-based; conditions: in vivo
How it was run: as §1

[16] = AUC (0 to infinity) in rat at 20 mg/kg, po; format: ADME, organism-based; set-up: dose 20 mg/kg, route oral, time infinity; conditions: in vivo
How it was run: as §1

[17] = Oral bioavailability in rat at 20 mg/kg; format: ADME, organism-based; conditions: in vivo
How it was run: as §1

[18] = Half life in rat at 20 mg/kg, po; format: ADME, organism-based; conditions: in vivo
How it was run: as §1

[19] = Toxicity in ICR mouse assessed as induction of fur loss in nose and abdomen area at 100 mg/kg, po QD for 2 weeks; format: organism-based; conditions: in vivo, 336 h
[20] = Toxicity in ICR mouse assessed as induction of skin rash at 100 mg/kg, po QD for 2 weeks; format: organism-based; conditions: in vivo, 336 h
[21] = Toxicity in athymic NU-Fox1nu nude mouse xenografted with human HCC827 cells assessed as induction of body weight loss at 20 mg/kg, po dosed via gavage for 5 days/week for 2 consecutive weeks; format: organism-based; conditions: in vivo, 120 h
How it was run: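 Male athymic NU-Fox1nu nude mice, 6–8 weeks old, were inoculated subcutaneously at the left flank with 5x10^6 HCC827 (exon 19 Del E746_A750) cells. Oral gavage began at a mean tumor size of about 500 mm³, in 1% methylcellulose/0.5% Tween 80/98.5% water, once daily on days 1-5 and 8-12. Tumor volume (V = 0.5 a × b², caliper) and body weight were tracked.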

[22] = test system: NCI-H1975; test: Antitumor activity against human NCI-H1975 cells xenografted in nude BALB/c mouse assessed as inhibition of tumor growth at 15 mg/kg, po QD for 15 days relative to control; format: functional; conditions: 360 h, read-out: TGI
How it was run: (§2)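 H1975 cells were grown in RPMI1640 with 10% heat-inactivated FBS at 37 °C, 5% CO2, and passaged by trypsin-EDTA. 5x10^6 cells in 0.1 ml PBS were injected subcutaneously at the right flank of BALB/c nude mice. Oral QD dosing for 15 days began at a mean tumor size of 147 mm³, n = 5 per group.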

[23] = Toxicity in nude BALB/c mouse xenografted with human NCI-H1975 cells assessed as induction of body weight loss at 15 mg/kg, po QD for 15 days relative to control; format: organism-based; conditions: in vivo, 360 h
How it was run: as §2

[24] = Toxicity in nude BALB/c mouse xenografted with human NCI-H1975 cells assessed as drug tolerability at 15 mg/kg, po QD for 15 days relative to control; format: organism-based; conditions: in vivo, 360 h
How it was run: as §2

[25] = test system: HCC827; conditions: Homo sapiens

Sequence of Epidermal growth factor receptor (Homo sapiens, UniProt P00533, L858R/T790M) (P00533 25-1210 T790M/L858R limits assumed): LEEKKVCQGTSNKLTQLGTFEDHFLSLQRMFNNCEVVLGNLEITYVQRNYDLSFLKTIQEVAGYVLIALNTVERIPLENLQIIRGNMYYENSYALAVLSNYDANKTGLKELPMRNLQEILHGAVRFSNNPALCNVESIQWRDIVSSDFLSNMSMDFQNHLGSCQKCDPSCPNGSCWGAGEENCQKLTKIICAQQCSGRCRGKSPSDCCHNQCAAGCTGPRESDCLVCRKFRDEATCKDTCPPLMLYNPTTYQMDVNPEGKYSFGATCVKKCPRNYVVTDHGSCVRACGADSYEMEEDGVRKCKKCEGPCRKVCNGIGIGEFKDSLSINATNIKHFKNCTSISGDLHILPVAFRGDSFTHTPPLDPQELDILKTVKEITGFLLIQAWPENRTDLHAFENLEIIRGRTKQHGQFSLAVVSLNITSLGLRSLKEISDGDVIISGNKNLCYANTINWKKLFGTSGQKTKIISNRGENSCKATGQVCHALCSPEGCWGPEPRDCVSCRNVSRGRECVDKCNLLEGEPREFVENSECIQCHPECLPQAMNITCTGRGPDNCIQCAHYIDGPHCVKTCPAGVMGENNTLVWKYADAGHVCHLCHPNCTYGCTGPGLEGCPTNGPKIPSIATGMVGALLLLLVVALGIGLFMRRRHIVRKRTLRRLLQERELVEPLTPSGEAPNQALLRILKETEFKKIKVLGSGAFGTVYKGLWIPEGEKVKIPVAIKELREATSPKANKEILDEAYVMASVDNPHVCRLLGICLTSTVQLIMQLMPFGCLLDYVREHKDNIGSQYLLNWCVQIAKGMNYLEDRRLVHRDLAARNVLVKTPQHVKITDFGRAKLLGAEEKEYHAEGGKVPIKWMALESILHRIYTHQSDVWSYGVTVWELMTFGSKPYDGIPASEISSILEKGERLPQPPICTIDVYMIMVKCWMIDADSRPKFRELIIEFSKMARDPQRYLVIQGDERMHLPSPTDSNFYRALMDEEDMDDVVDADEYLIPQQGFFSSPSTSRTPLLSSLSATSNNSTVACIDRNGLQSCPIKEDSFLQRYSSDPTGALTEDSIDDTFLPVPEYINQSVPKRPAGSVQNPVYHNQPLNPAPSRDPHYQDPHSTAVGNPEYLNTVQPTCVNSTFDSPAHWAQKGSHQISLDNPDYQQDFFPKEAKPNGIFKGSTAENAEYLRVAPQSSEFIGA
Sequence of Epidermal growth factor receptor (Homo sapiens, UniProt P00533) (P00533 whole entry): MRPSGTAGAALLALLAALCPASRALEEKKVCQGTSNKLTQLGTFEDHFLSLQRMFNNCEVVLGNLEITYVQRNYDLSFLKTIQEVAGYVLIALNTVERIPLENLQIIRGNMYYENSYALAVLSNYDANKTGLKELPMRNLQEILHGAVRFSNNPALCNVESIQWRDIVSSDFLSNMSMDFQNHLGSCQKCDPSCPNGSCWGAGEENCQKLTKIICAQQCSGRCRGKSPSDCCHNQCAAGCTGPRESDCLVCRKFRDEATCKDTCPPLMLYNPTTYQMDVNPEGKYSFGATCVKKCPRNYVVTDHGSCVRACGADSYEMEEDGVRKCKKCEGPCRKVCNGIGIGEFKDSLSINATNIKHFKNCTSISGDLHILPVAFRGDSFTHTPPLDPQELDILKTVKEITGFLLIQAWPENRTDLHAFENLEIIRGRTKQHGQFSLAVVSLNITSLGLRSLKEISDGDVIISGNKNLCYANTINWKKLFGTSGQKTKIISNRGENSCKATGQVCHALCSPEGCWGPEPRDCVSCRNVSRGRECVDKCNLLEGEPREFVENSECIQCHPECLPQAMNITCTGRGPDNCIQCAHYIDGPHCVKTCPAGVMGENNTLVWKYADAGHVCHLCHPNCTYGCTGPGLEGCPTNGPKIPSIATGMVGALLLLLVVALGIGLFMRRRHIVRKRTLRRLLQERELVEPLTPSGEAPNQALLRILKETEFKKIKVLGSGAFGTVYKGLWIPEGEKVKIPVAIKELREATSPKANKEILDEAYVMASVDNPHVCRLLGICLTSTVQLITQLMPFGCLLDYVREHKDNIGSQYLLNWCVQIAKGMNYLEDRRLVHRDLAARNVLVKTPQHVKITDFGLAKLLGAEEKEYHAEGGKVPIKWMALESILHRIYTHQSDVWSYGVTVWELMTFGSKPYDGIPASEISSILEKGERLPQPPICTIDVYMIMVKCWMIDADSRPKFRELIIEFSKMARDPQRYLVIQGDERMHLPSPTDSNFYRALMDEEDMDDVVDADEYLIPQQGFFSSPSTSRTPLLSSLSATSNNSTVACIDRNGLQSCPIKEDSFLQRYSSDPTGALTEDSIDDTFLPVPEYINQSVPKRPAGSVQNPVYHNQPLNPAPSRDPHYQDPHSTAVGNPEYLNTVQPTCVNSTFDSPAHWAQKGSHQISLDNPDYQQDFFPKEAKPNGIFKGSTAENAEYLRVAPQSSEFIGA
Sequence of Epidermal growth factor receptor (Homo sapiens, UniProt P00533, A763-Y764INSFHEA) (P00533 whole entry, looked up, stated change not applied): as the sequence (P00533 whole entry) above
Sequence of Epidermal growth factor receptor (Homo sapiens, UniProt P00533, D770-N771INSNPG) (P00533 whole entry, looked up, stated change not applied): as the sequence (P00533 whole entry) above

| Compound | IC50 [1] | IC50 [2] | CC50 ([3]; Homo sapiens, HCC827, 96 h) | CC50 ([4]; Homo sapiens, NCI-H1975, 96 h) | also measured |
| --- | --- | --- | --- | --- | --- |
| C=CC(=O)Nc1cc(Nc2nccc(-c3cn(C)c4ccccc34)n2)c(OC)cc1N(C)CCN(C)C [OSIMERTINIB] | – | – | – | – | IC50 [6]: 0.858 nM; IC50 [8]: 3.31 nM; CC50 [9]: […] |
| C=CC(=O)Nc1cccc(-c2csc3ncnc(N[C@H](CO)c4ccccc4)c23)c1 | 82 nM | 2320 nM | 56 nM | > 20000 nM | – |
| CCOC(=O)/C=C/C(=O)Nc1cccc(-c2c(-c3ccccc3)oc3ncnc(N[C@H](CO)c4ccccc4)c23)c1 | – | – | 516 nM | 7010 nM | – |
| C=CC(=O)Nc1cccc(-c2c(-c3ccccc3OC)oc3ncnc(N[C@H](CO)c4ccccc4)c23)c1 | – | – | 34 nM | 4080 nM | IC50 [6]: 0.295 nM; IC50 [8]: 5.2 nM; CC50 ([9]; Homo sapiens, A-431, 96 h): > 8010 nM |
| C=CC(=O)Nc1cccc(-c2c(-c3ccccc3)oc3ncnc(N[C@H](CO)c4ccccc4)c23)c1 | – | – | – | – | CC50 [3]: 24 nM; CC50 [4]: 1260 nM; half-life [10]: 0.5 h; clearance [11]: 4.59 L/h/kg; Vd [12]: 2.3 L/kg; AUC(0-inf) [13]: 1.1 µg·h/mL; Cmax [14]: 0.193 µg/mL; Tmax [15]: 1.2 h; AUC(0-inf) [16]: 0.303 µg·h/mL; bioavailability [17]: 5.5%; half-life [18]: 0.9 h |
| C=CC(=O)N1CCC(Oc2cc3c(Nc4ccc(Cl)c(Cl)c4F)ncnc3cc2OC)CC1 [POZIOTINIB] | – | – | – | – | IC50 [6]: 0.082 nM; IC50 [8]: 0.206 nM; CC50 ([9]; Homo sapiens, A-431, 96 h): 31 nM |
| CN(C)C/C=C/C(=O)Nc1cccc(-c2c(-c3ccccc3)oc3ncnc(N[C@@H](CO)c4ccccc4)c23)c1 | – | – | – | – | CC50 [3]: 1050 nM |
| C=CC(=O)Nc1cccc(-c2coc3ncnc(N[C@H](CO)c4ccccc4)c23)c1 | 159 nM | > 10000 nM | 744 nM | > 20000 nM | – |
| C=CC(=O)Nc1cccc(-c2c(Cl)sc3ncnc(N[C@H](CO)c4ccccc4)c23)c1 | 81 nM | 1080 nM | 51 nM | 8660 nM | – |
| C=CC(=O)Nc1cccc(-c2noc3ncnc(N[C@H](CO)c4ccccc4)c23)c1 | 416 nM | 4630 nM | 105 nM | > 20000 nM | – |
| C=CC(=O)Nc1cccc(-c2c(C)sc3ncnc(N[C@H](CO)c4ccccc4)c23)c1 | 107 nM | 1260 nM | 35 nM | 12600 nM | – |
| CN(C)C/C=C/C(=O)Nc1cc2c(Nc3ccc(F)c(Cl)c3)ncnc2cc1O[C@H]1CCOC1 [AFATINIB] | – | – | 14 nM | 224 nM | Activity [19]: Toxic; Activity [20]: Toxic; Activity [21]: 5%; inhibition in vivo at 15 mg/kg [22]: 65%; Activity [23]: Non-Toxic; Activity [24]: Non-Toxic; half-life [10]: 5.7 h; clearance [11]: 4.75 L/h/kg; Vd [12]: 28.7 L/kg; AUC(0-inf) [13]: 1.06 µg·h/mL; Cmax [14]: 0.0752 µg/mL; Tmax [15]: 4.2 h; AUC(0-inf) [16]: 0.676 µg·h/mL; bioavailability [17]: 15.9%; half-life [18]: 6 h; TGI [25]: Active |
| C=CC(=O)Nc1cccc(-c2c(C)oc3ncnc(N[C@H](CO)c4ccccc4)c23)c1 | 62 nM | 1320 nM | 46 nM | > 20000 nM | – |
| C=CC(=O)Nc1cccc(-c2c(-c3ccccc3)oc3ncnc(N[C@@H](CO)c4ccccc4)c23)c1 | – | – | – | – | CC50 [3]: 840 nM; CC50 [4]: 13400 nM |

Further lines, with some results ahead:

| IC50 [1] | IC50 [2] | Compound | CC50 ([3]; Homo sapiens, HCC827, 96 h) | CC50 ([4]; Homo sapiens, NCI-H1975, 96 h) | also measured |
| --- | --- | --- | --- | --- | --- |
| 64 nM | 6370 nM | CC#CC(=O)Nc1cccc(-c2c(-c3ccccc3)oc3ncnc(N[C@H](CO)c4ccccc4)c23)c1 | 182 nM | 6740 nM | – |
| 13 nM | 117 nM | CCN(C/C=C/C(=O)Nc1cccc(-c2c(-c3ccccc3)oc3ncnc(N[C@H](CO)c4ccccc4)c23)c1)CCO | 19 nM | 2410 nM | – |
| 19 nM | 283 nM | O=C(/C=C/CN1CCOCC1)Nc1cccc(-c2c(-c3ccccc3)oc3ncnc(N[C@H](CO)c4ccccc4)c23)c1 | 17 nM | 2830 nM | – |
| 117 nM | 500 nM | C=CC(=O)Nc1cccc(-c2c(-c3ccccc3)oc3ncnc(N[C@H](C)c4ccccc4)c23)c1 | 58 nM | 4300 nM | IC50 [5]: 0.214 nM; IC50 [6]: 0.641 nM; IC50 [7]: 1.48 nM; IC50 [8]: 8.13 nM; CC50 ([9]; Homo sapiens, A-431, 96 h): 449 nM |
| 14 nM | 131 nM | CCN(CC)C/C=C/C(=O)Nc1cccc(-c2c(-c3ccccc3)oc3ncnc(N[C@H](CO)c4ccccc4)c23)c1 | 62 nM | 2480 nM | – |
| 3670 nM | 2460 nM | C=CS(=O)(=O)Nc1cccc(-c2c(-c3ccccc3)oc3ncnc(N[C@H](CO)c4ccccc4)c23)c1 | 2710 nM | 7240 nM | – |
| 136 nM | 650 nM | C=CC(=O)Nc1cccc(-c2c(-c3ccccc3)sc3ncnc(N[C@H](CO)c4ccccc4)c23)c1 | 146 nM | 10700 nM | IC50 [5]: 1.15 nM; IC50 [6]: 4.82 nM; IC50 [7]: 17.8 nM; IC50 [8]: 369 nM; CC50 ([9]; Homo sapiens, A-431, 96 h): > 20000 nM |
| – | > 10000 nM | OC[C@@H](Nc1ncnc2oc(-c3ccccc3)c(-c3ccccc3)c12)c1ccccc1 | 518 nM | – | – |
| > 10000 nM | > 10000 nM | CC(C)C/C=C/C(=O)Nc1cccc(-c2c(-c3ccccc3)oc3ncnc(N[C@H](CO)c4ccccc4)c23)c1 | 679 nM | > 20000 nM | – |
| 5000 nM | > 10000 nM | O=C(/C=C/c1ccccc1)Nc1cccc(-c2c(-c3ccccc3)oc3ncnc(N[C@H](CO)c4ccccc4)c23)c1 | 1780 nM | > 20000 nM | – |
| 3060 nM | > 10000 nM | O=C(O)/C=C/C(=O)Nc1cccc(-c2c(-c3ccccc3)oc3ncnc(N[C@H](CO)c4ccccc4)c23)c1 | 4120 nM | > 20000 nM | – |
| 239 nM | > 10000 nM | C/C=C/C(=O)Nc1cccc(-c2c(-c3ccccc3)oc3ncnc(N[C@H](CO)c4ccccc4)c23)c1 | 307 nM | 13200 nM | – |
